# From ChEMBL document CHEMBL4330062 (Eur J Med Chem, 2019)
# pIC50, pKi: −log10 of the molar value. Where a SMILES comes first, the peptide text is derived from it. Bridges are numbered along the chain shown (N, C = ends). The star is where a group is joined. NH(β-GlcNAc) = CC(=O)N[C@@H]1[C@@H](O)[C@H](O)[C@@H](CO)O[C@H]1N*; Valol = CC(C)[C@@H](CO)N*
# Assays:
# [1] = biological target: T1, Somatostatin receptor type 5 (Homo sapiens, UniProt P35346); experiment: Displacement of [125I]somatostatin-14 (Tyr11) from human SSTR5 expressed in African green monkey COS1 cell membranes after 2 hrs by scintillation counting method
# Procedure, shortened: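 SSTR-5 gene cloned into pCMV6c and transfected into COS1 cells. Membrane preparation (20 μg protein) incubated 2 h at room temperature in Na⁺-free buffer: 10 mM HEPES, 1% BSA, 5 mM MgCl2, 1 mg/ml bacitracin, pH 7.45. Contained ~10 pM [¹²⁵I-Tyr¹¹]-somatostatin-14, either alone or with somatostatin-14 and test ligands at various concentrations.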
# [2] = biological target: T2, Somatostatin receptor type 4 (Homo sapiens, UniProt P31391); experiment: Displacement of [125I]somatostatin-14 (Tyr11) from human SSTR4 expressed in African green monkey COS1 cell membranes after 2 hrs by scintillation counting method
# Procedure, shortened: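 Membranes from transiently transfected COS-1 cells (10 μg protein) incubated 2 h at room temperature in 10 mM Hepes pH 7.5 with 5 mM MgCl2, bacitracin, 0.5% BSA and ¹²⁵I-[Tyr¹¹]-somatostatin-14 (30,000 cpm), with unlabeled somatostatin-14 and test ligands at various concentrations. Bound radioactivity read by scintillation counting.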
# [3] = organism: Homo sapiens; experiment: Selectivity ratio of Ki for human SSTR4 to Ki for human SSTR5
# [4] = biological target: T2, Somatostatin receptor type 4; experiment: Inhibition of human SSTR4 by radioligand binding assay
# [5] = biological target: T1, Somatostatin receptor type 5; experiment: Inhibition of human SSTR5 by radioligand binding assay
# [6] = organism: Homo sapiens; experiment: Selectivity ratio of Ki for human SSTR5 to Ki for human SSTR4
# T2 sequence (P31391 whole entry): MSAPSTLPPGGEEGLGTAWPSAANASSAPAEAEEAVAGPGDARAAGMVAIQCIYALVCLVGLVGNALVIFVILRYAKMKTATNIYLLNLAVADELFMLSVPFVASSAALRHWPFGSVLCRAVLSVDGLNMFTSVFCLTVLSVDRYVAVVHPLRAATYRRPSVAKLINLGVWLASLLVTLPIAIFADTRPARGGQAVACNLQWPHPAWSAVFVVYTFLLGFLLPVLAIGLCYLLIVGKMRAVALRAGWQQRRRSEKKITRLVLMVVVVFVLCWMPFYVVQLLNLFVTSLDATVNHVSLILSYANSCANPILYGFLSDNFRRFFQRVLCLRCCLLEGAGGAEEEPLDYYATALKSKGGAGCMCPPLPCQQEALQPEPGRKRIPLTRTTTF
# T1 sequence (P35346 whole entry): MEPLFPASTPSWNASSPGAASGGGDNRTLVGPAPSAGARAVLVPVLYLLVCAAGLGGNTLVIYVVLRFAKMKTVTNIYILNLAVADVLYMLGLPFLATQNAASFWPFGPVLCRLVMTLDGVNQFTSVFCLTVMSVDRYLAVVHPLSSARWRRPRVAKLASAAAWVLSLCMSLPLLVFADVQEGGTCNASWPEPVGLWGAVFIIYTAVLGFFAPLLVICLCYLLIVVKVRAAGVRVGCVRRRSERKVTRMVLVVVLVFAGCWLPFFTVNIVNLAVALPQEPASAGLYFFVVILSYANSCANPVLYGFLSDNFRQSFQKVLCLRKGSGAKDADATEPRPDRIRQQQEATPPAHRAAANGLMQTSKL
pIC50 [1],pKi [1],pIC50 [2],pKi [2],Ratio Ki [3],pIC50 [4],pIC50 [5],Ratio Ki [6],Structure (SMILES)
< 4.00,< 4.00,< 4.00,< 4.00,–,–,–,–,NCCCCN1CCCCCCOCc2cn(nn2)C[C@H]2O[C@H](CC1)[C@H](OCc1cccc3ccccc13)[C@@H](O)[C@H]2O
–,5.29,–,5.27,1.05,–,–,–,CC(=O)O[C@H]1[C@H](OC(C)=O)[C@@H](CCCCCN)N(Cc2cccc3ccccc23)C[C@@H]1OC(C)=O
–,–,–,–,–,6.99,< 6.00,–,C[C@@H](O)[C@@H]1NC(=O)[C@H](CCCCN)NC(=O)[C@@H](Cc2c[nH]c3ccccc23)NC(=O)[C@H](Cc2ccccc2)NC(=O)[C@@H](NC(=O)[C@@H](Cc2ccccc2)NC(=O)CN2CCN(CC(=O)O)CCN(CC(=O)O)CCN(CC(=O)O)CC2)CSSC[C@@H](C(=O)N[C@H](CO)[C@@H](C)O)NC1=O
–,4.64,–,< 4.00,–,–,–,–,NCCCCC[C@@H]1[C@@H](O)[C@H](O)[C@@H](O)CN1Cc1cccc2ccccc12
4.74,4.92,5.16,5.17,–,–,–,1.8,Cc1ccc(S[C@H]2O[C@H](CO)[C@@H](O)[C@H](OCCCCN)[C@@H]2NC(=O)Cc2c[nH]c3ccccc23)cc1
4.80,5.00,5.13,5.14,–,–,–,–,CC(=O)N[C@@H](Cc1ccccc1)C(=O)N[C@H]1CSSC[C@@H](C(=O)N[C@H](CO)C(C)C)NC(=O)[C@H](CC(=O)O)NC(=O)[C@H](CCCCN)NC(=O)[C@H](Cc2c[nH]c3ccccc23)NC(=O)[C@H](Cc2ccccc2)NC1=O (Ac-FCFWKDC-Valol; disulfide 2-7)
–,< 4.00,< 4.00,< 4.00,–,–,–,–,CC(=O)N[C@@H](Cc1ccccc1)C(=O)N[C@@H](C)C(=O)N[C@@H](Cc1ccccc1)C(=O)N[C@@H](Cc1c[nH]c2ccccc12)C(=O)N[C@@H](CCCCN)C(=O)N[C@@H](CC(=O)O)C(=O)N[C@@H](C)C(=O)N[C@H](CO)C(C)C (Ac-FAFWKDA-Valol)
–,5.89,–,5.72,1.46,–,–,–,NCCCCC[C@@H]1[C@@H](OCc2ccccc2)[C@H](OCc2ccccc2)[C@@H](OCc2ccccc2)CN1Cc1cccc2ccccc12
5.28,5.47,4.68,4.70,–,–,–,–,CC(=O)N[C@@H]1[C@@H](O)[C@H](O)[C@@H](CO)O[C@H]1NC(=O)C[C@@H]1NC(=O)[C@H](CCCCN)NC(=O)[C@H](Cc2c[nH]c3ccccc23)NC(=O)[C@H](Cc2ccccc2)NC(=O)[C@@H](NC(=O)[C@H](Cc2ccccc2)NC(C)=O)CSSC[C@@H](C(=O)N[C@H](CO)C(C)C)NC1=O (Ac-FCFWKD(NH(β-GlcNAc))C-Valol; disulfide 2-7)
< 4.00,< 4.00,< 4.00,< 4.00,–,–,–,–,NCCCCN1CCCCCOCc2cn(nn2)C[C@H]2O[C@H](CC1)[C@H](OCc1cccc3ccccc13)[C@@H](O)[C@H]2O
5.21,5.39,4.66,4.68,–,–,–,–,CC(C)CCO[C@@H]1[C@@H](O)[C@@H](O)[C@H]2Cn3cc(nn3)COCCCCCCN(CCc3c[nH]c4ccccc34)CC[C@H]1O2
5.52,5.49,5.92,5.72,–,–,–,–,NCCCCO[C@H]1[C@H](O)[C@H](OCc2ccccc2)COCCCc2cccc(O)c2C(=O)OC[C@@H]1NC(=O)Cc1c[nH]c2ccccc12
–,< 4.00,–,< 4.00,–,–,–,–,NCCCCO[C@@H]1[C@@H](O)[C@H](CO)OC(O)[C@@H]1NC(=O)Cc1c[nH]c2ccccc12 (stereo not given in full)
5.80,5.96,6.23,6.24,–,–,–,–,NC/C=C/CO[C@H]1[C@H](O)[C@H](OCc2ccccc2)COC/C=C/c2cccc(O)c2C(=O)OC[C@@H]1NC(=O)Cc1c[nH]c2ccccc12
5.23,5.41,5.66,5.68,–,–,–,1.8,Cc1ccc(S[C@H]2O[C@H](CO)[C@@H](O)[C@H](OC/C=C/CN)[C@@H]2NC(=O)Cc2c[nH]c3ccccc23)cc1
–,–,–,–,–,–,–,1.13,NCCCCCOC[C@@H]1[C@@H](OCc2ccccc2)[C@H](OCc2ccccc2)[C@@H](OCc2ccccc2)CN1CCc1c[nH]c2ccccc12

Structure (SMILES),pIC50 [1],pKi [1],pIC50 [2],pKi [2],Ratio Ki [3],pIC50 [4],pIC50 [5],Ratio Ki [6]
NCCCCCOC[C@@H]1[C@@H](O)[C@H](O)[C@@H](O)CN1CCc1c[nH]c2ccccc12,–,< 4.00,–,–,–,–,–,–
